Reference: ChEMBL document CHEMBL2331476, “A novel semisynthetic flavonoid 7-O-galloyltaxifolin upregulates heme oxygenase-1 in RAW264.7 cells via MAPK/Nrf2 pathway” (J Med Chem, 2013)
Calls of active or inactive are those of the source. The rule behind the calls is not given here.

Key:
[1] = biological target: T1, Nuclear factor erythroid 2-related factor 2 (Mus musculus) (UniProt Q60795); assay: Activation of Nrf2 in mouse RAW264.7 cells assessed as induction of Hmox1 mRNA expression at 50 uM after 6 hrs by real-time PCR analysis in presence of SB203580; assay type: cell-based
T1 sequence (whole entry): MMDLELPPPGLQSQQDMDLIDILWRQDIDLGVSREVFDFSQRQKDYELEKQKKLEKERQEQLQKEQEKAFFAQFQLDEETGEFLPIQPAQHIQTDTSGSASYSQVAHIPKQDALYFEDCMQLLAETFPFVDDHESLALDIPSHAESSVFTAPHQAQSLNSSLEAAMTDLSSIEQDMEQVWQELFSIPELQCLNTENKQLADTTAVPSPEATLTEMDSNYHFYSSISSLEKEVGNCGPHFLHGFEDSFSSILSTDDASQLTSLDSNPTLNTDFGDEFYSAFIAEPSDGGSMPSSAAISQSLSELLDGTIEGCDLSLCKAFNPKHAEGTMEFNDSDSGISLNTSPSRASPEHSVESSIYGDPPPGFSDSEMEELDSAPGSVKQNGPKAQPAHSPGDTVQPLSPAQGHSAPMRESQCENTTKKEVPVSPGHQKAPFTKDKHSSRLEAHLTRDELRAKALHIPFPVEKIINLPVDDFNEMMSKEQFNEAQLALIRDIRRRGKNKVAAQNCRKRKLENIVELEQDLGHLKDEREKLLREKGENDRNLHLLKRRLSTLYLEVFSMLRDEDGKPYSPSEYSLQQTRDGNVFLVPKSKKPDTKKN
Outline: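 Pretreatment 30 min with 0.1% DMSO, 15 μM PD98059, 15 μM SB203580 or 30 μM SP600125, then 50 μM agent for 6 h in serum-free medium. Hmox1 mRNA by TaqMan qPCR normalized to Gapdh, given as percent of agent-induced expression; mean ± SD of three experiments.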

[2] = biological target: T1, Nuclear factor erythroid 2-related factor 2 (Mus musculus); assay: Activation of Nrf2 in mouse RAW264.7 cells assessed as upregulation of HO1 protein expression at 50 uM after 6 hrs by Western blotting analysis; assay type: cell-based
Outline: (§1)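 HO-1 protein in whole-cell lysates (20 μg/lane) of serum-starved RAW264.7 cells after 6 h at 10-50 μM or 50 μM for 1-6 h in serum-free medium, 0.1% DMSO control. Chemiluminescent Western blot; HO-1 densitometry normalized to actin, mean of three experiments.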

[3] = biological target: T1, Nuclear factor erythroid 2-related factor 2 (Mus musculus); assay: Activation of Nrf2 in mouse RAW264.7 cells assessed as upregulation of HO1 protein expression at 10 uM after 6 hrs by Western blotting analysis; assay type: cell-based; outline: as §1
[4] = biological target: T1, Nuclear factor erythroid 2-related factor 2 (Mus musculus); assay: Activation of Nrf2 in mouse RAW264.7 cells assessed as induction of Hmox1 mRNA expression at 50 uM after 6 hrs by real-time PCR analysis in presence of […] N-acetyl-L-cysteine; assay type: cell-based
[5] = biological target: T1, Nuclear factor erythroid 2-related factor 2 (Mus musculus); assay: Activation of Nrf2 in mouse RAW264.7 cells assessed as reduction of KEAP1 protein level at 10 to 50 uM after 6 hrs by Western blotting analysis; assay type: cell-based
Outline: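 Whole-cell lysates (20 μg/lane) from serum-starved RAW264.7 cells given 10-50 μM for 6 h or 50 μM for 1-6 h in serum-free medium, 0.1% DMSO vehicle. Keap1 and actin detected by chemiluminescent Western blot; Keap1 band intensity normalized to actin, mean of three experiments.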

[6] = biological target: MAP kinase p38 (Homo sapiens) (UniProt O15264+Q15759+Q16539+P53778); assay: Activation of p38MAPK in mouse RAW264.7 cells assessed as phosphorylation at Thr180/Tyr182 at 50 uM after 30 mins to 4 hrs by Western blotting analysis; assay type: cell-based; conditions: TDE = time-dependent effect
Outline: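 p38 phosphorylation at Thr180/Tyr182 and total p38 probed in whole-cell lysates (35 μg/lane) of serum-starved RAW264.7 cells treated for 30 min to 4 h in serum-free medium. Positive controls were 5 μM anisomycin or 75 ng/mL EGF for 30 min. Chemiluminescent Western detection.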

[7] = biological target: Mitogen-activated protein kinase 8 (Mus musculus) (UniProt Q91Y86); assay: Activation of JNK1 in mouse RAW264.7 cells assessed as phosphorylation at Thr183/Tyr185 at 50 uM after 30 mins by Western blotting analysis; assay type: cell-based
Sequence of Mitogen-activated protein kinase 8 (Mus musculus) (Q91Y86 whole entry): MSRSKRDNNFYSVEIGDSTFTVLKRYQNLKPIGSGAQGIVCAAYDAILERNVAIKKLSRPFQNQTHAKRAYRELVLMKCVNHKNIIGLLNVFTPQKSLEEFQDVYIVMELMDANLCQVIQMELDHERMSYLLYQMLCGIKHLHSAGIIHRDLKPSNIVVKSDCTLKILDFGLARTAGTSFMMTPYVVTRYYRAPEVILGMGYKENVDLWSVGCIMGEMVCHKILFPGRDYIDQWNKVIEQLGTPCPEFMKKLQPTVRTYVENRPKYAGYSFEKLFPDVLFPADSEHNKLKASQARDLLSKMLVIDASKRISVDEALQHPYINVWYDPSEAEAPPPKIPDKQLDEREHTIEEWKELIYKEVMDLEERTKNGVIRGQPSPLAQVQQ
Outline: (§2)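 Serum-starved RAW264.7 cells exposed in serum-free medium for 30 min to 4 h; 5 μM anisomycin for 30 min as positive control. Whole-cell lysates (30 μg/lane) blotted for JNKs dually phosphorylated at Thr183/Tyr185 and total JNKs, chemiluminescent detection.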

RAW264.7 [8] = assay: Stability in mouse RAW264.7 cells assessed as gallic acid level at 50 uM after 6 hrs by HPLC/MS analysis; assay type: ADME, cell-based; conditions: raw264.7, 6 h
[9] = biological target: Mitogen-activated protein kinase 9/10 (Mus musculus) (UniProt Q9WTU6+Q61831); assay: Activation of JNK2/3 in mouse RAW264.7 cells assessed as phosphorylation at 50 uM after 30 mins to 4 hrs by Western blotting analysis; assay type: cell-based; conditions: TDE = time-dependent effect; outline: as §2
Sequence of Mitogen-activated protein kinase 9/10 (Mus musculus) (Q61831 whole entry, looked up): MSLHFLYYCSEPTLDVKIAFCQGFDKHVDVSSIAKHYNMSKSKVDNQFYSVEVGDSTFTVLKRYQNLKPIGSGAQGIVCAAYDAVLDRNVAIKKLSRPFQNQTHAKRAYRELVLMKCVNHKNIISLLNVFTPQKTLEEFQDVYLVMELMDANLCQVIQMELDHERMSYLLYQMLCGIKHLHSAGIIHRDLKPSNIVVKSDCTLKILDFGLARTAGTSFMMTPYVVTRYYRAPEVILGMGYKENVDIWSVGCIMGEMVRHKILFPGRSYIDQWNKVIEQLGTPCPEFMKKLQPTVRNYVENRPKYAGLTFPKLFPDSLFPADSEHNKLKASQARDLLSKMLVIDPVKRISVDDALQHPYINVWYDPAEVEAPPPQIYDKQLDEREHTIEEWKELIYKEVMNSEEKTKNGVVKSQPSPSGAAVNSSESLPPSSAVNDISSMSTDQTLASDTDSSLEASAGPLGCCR
Sequence of Mitogen-activated protein kinase 9/10 (Mus musculus) (Q9WTU6 whole entry, looked up): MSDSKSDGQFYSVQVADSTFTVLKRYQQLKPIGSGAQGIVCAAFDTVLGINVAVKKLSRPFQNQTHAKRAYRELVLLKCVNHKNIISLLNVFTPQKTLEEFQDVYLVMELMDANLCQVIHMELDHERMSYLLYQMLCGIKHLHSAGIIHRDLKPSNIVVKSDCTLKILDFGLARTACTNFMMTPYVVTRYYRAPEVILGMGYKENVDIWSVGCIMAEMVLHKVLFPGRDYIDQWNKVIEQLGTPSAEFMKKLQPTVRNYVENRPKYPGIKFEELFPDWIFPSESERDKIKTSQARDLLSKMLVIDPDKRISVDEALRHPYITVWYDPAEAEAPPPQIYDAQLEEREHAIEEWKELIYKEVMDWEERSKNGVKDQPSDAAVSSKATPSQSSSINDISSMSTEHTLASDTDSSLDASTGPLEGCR

RAW264.7 [10] = assay: Cytotoxicity against mouse RAW264.7 cells assessed as decreased cell viability at 50 uM after 6 hrs by MTT assay; assay type: cell-based; conditions: raw264.7, 6 h
Outline: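 Serum-starved RAW264.7 cells exposed 6 h at 10 or 50 μM; 0.1% DMSO control (100% viability), 1.5% Triton X-100 positive control. Cells washed and incubated 2 h at 37 °C with 0.5 mg/mL MTT in serum-free medium. Formazan dissolved in DMSO, A540 read, viability relative to DMSO-treated cells.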

[11] = biological target: T1, Nuclear factor erythroid 2-related factor 2 (Mus musculus); assay: Activation of Nrf2 in mouse RAW264.7 cells assessed as upregulation of HO1 protein expression at 50 uM after 1 hrs by Western blotting analysis relative to untreated control; assay type: cell-based; outline: as §1
[12] = biological target: Mitogen-activated protein kinase 1 and 3 (ERK2 and ERK1) (Mus musculus) (UniProt P63085+Q63844); assay: Activation of ERK1/2 in mouse RAW264.7 cells assessed as phosphorylation at 50 uM up to 3 hrs by Western blotting analysis; assay type: cell-based
Sequence of Mitogen-activated protein kinase 1 and 3 (ERK2 and ERK1) (Mus musculus) (P63085 whole entry, looked up): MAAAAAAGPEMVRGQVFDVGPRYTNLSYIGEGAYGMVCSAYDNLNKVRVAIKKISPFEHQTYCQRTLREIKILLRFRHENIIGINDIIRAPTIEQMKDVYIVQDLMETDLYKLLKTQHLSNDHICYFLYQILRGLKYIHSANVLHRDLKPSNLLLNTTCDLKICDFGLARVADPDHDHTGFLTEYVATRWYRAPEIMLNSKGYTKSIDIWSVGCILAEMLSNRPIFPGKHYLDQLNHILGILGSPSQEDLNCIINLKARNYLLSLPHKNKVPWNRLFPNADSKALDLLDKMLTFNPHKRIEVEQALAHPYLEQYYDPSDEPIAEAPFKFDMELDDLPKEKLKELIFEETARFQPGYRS
Sequence of Mitogen-activated protein kinase 1 and 3 (ERK2 and ERK1) (Mus musculus) (Q63844 whole entry, looked up): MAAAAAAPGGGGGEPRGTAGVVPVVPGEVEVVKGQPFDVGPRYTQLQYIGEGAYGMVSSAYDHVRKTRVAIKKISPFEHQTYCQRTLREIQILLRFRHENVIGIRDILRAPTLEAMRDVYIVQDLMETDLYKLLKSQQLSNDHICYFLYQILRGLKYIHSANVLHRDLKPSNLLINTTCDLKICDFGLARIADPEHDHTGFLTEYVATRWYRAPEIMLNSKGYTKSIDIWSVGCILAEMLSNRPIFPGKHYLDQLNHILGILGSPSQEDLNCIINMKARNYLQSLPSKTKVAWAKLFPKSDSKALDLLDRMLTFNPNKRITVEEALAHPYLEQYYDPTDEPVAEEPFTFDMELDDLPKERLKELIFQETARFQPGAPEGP
Outline: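 RAW264.7 cells (passage 5-25) seeded at 1 × 10⁵ cells/cm², serum-starved overnight, then exposed in serum-free medium for 30 min to 3 h; 0.1% DMSO vehicle; 75 ng/mL EGF for 30 min as positive control. Whole-cell lysates (20 μg/lane) on 10% SDS-PAGE, blotted for phospho-ERK1 (Thr202/Tyr204), phospho-ERK2 (Thr185/Tyr187) and total ERK1/2, chemiluminescent detection.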

[13] = biological target: T1, Nuclear factor erythroid 2-related factor 2 (Mus musculus); assay: Activation of Nrf2 in mouse RAW264.7 cells assessed as upregulation of HO1 protein expression at 50 uM after 4 hrs by Western blotting analysis relative to untreated control; assay type: cell-based; outline: as §1
RAW264.7 [14] = assay: Drug metabolism in mouse RAW264.7 cells assessed as 7-O-galloylquercetin level at 50 uM after 6 hrs by HPLC/ESI-QqTOF/MS analysis; assay type: ADME, cell-based; conditions: raw264.7, 6 h
Outline: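 Cells given 50 μM for up to 6 h, then scraped, washed twice in PBS and sonicated in methanol with 5% acetic acid. Supernatant analysed by UPLC on a phenyl column (water/1% acetic acid/methanol to methanol gradient, 35 °C) with negative ESI-QqTOF MS. Contents expressed as nmol per 10⁶ cells.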

Structure (SMILES): O=C(Oc1cc(O)c2c(c1)O[C@H](c1ccc(O)c(O)c1)[C@@H](O)C2=O)c1cc(O)c(O)c(O)c1
- Activity [1]: inactive
- fold change (FC) [2]: 2.3
- fold change (FC) [3]: 1.1
- Activity [4]: inactive
- Activity [5]: Dose-dependent effect
- Activity [6]: tde
- Activity [7]: Active
- Stability (RAW264.7 [8]): Stable
- Activity [9]: tde
- Activity (RAW264.7 [10]): 72%
- fold change (FC) [11]: 1.1
- Activity [12]: inactive
- fold change (FC) [13]: 1.6
- Drug metabolism (RAW264.7 [14]): Active
